Measurements from ChEMBL document CHEMBL1123066, “N alpha-(diphenoxyphosphoryl)-L-alanyl-L-proline, N alpha-[bis (4-nitrophenoxy)phosphoryl]-L-alanyl-L-proline, and N alpha-[ (2-phenylethyl)phenoxyphosphoryl]-L-alanyl-L-proline: releasers of potent inhibitors of angiotensin converting enzyme at physiological pH and temperature” (J Med Chem, 1985).
pIC50, pKi: −log10 of the molar value.

How the values were obtained:
[1] = Rate constant was evaluated for the loss of 1 mol of phenol at the pH 7.5 in the presence of phosphate buffer; type: ADME
In short: (§1)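 Ester hydrolysis at pH 7.5 and 37 °C in 100 mM Tris or phosphate buffer with 300 mM NaCl, no enzyme. Phenol release (about 1 mM ester) followed at 275 nm, Δε 1375 M⁻¹cm⁻¹. 4-Nitrophenol release (about 10 μM ester) followed at 400 nm, Δε 12500 M⁻¹cm⁻¹. Starting concentrations checked by full hydrolysis in 6 N HCl at 110 °C. First-order rate constants and half-times derived.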

[2] = The half-life period was evaluated for the loss of 1 mol of phenol at the pH 7.5 in the presence of phosphate buffer; type: ADME; in short: as §1
[3] = The half-life period was evaluated for the loss of 1 mol of phenol at the pH 7.5 in the presence of Tris buffer; type: ADME; in short: as §1
[4] = Rate constant was evaluated for the loss of 2 mol of phenol at the pH 7.5 in the presence of phosphate buffer; type: ADME; in short: as §1
[5] = The half-life period was evaluated for the loss of 2 mol of phenol at the pH 7.5 in the presence of phosphate buffer; type: ADME; in short: as §1
[6] = Rate constant was evaluated for the loss of 2 mol of phenol at the pH 7.5 in the presence of Tris buffer; type: ADME; in short: as §1
[7] = The half-life period was evaluated for the loss of 2 mol of phenol at the pH 7.5 in the presence of Tris buffer; type: ADME; in short: as §1
[8] = biological target: T1, Angiotensin-converting enzyme (Oryctolagus cuniculus, UniProt P12822); test: Inhibition of Angiotensin I converting enzyme from rabbit lungs at pH 7.5
T1 sequence (P12822 whole entry): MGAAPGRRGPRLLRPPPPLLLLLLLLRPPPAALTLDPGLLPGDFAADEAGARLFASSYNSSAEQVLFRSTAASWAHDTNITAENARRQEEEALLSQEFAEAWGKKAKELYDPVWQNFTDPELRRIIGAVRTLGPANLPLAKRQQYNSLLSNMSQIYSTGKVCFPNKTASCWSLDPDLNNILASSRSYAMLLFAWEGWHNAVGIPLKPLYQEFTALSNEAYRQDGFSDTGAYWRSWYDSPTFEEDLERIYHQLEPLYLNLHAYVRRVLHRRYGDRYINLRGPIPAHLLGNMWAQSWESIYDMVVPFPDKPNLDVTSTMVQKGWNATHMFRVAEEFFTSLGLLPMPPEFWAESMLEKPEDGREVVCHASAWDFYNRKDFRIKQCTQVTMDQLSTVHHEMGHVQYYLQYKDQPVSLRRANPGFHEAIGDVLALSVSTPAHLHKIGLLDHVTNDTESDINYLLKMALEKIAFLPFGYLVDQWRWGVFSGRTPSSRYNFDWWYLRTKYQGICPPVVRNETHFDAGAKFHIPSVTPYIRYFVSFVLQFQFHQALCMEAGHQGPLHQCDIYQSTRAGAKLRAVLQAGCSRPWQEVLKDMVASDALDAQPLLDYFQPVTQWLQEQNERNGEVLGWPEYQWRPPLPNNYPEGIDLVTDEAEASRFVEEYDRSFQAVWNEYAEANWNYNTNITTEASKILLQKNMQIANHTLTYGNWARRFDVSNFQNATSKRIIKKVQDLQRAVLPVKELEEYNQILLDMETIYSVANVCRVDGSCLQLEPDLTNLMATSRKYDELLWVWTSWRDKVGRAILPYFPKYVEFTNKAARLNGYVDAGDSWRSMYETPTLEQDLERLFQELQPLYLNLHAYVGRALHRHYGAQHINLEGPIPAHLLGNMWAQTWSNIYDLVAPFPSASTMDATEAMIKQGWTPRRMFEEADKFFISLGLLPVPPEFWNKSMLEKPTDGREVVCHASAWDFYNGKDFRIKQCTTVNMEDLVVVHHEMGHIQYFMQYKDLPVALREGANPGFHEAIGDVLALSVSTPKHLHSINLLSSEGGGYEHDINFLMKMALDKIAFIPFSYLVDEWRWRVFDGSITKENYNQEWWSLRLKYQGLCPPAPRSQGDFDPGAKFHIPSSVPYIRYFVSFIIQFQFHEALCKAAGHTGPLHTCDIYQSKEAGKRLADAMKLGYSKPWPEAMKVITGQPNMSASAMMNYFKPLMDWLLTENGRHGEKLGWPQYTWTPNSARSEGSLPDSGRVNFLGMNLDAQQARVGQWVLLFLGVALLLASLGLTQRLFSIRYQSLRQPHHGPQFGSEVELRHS

[9] = Inhibitory potency was evaluated against angiotensin converting enzyme at the pH 7.5 in the presence of Tris phosphate buffer, 300 mM in NaCl; type: ADME
[10] = Rate constant was evaluated for the loss of 1 mol of phenol at the pH 7.5 in the presence of Tris buffer; type: ADME; in short: as §1
[11] = biological target: T1, Angiotensin-converting enzyme; test: Inhibitory constant was evaluated against Angiotensin I converting enzyme from rabbit lungs
[12] = Half life against hydrolysis at P-N bond; type: ADME
In short: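 P–N cleavage measured in pH 7.5 phosphate buffer at 37 °C. Free Ala-Pro primary amine determined by fluorescamine assay over the hydrolysis time course. Observed rate constant and half-time derived.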

[13] = Inhibitory potency was evaluated against angiotensin converting enzyme at the pH 7.5; type: ADME
[14] = biological target: T1, Angiotensin-converting enzyme; test: Inhibitory constant was evaluated against Angiotensin I converting enzyme from rabbit lungs at pH 8 in TRIS phosphate/borate buffer
[15] = biological target: T1, Angiotensin-converting enzyme; test: Inhibitory constant was evaluated against Angiotensin I converting enzyme from rabbit lungs at pH 8
[16] = biological target: T1, Angiotensin-converting enzyme; test: Inhibitory activity against Angiotensin I converting enzyme was evaluated
[17] = biological target: T1, Angiotensin-converting enzyme; test: Binding affinity against Angiotensin I converting enzyme

Row | SMILES | Rate constant [1] [h⁻¹] | half-life [2] [h] | half-life [3] [h] | pKi [8] | Rate constant [10] [h⁻¹] | further results
1 | C[C@H](NP(=O)(Oc1ccc([N+](=O)[O-])cc1)Oc1ccc([N+](=O)[O-])cc1)C(=O)N1CCC[C@H]1C(=O)O | 0.34 | 2 | 3.4 | 6.10 | 0.2 | Rate constant [4]: 0.031 h⁻¹; half-life [5]: 22 h; Rate constant [6]: 0.025 h⁻¹; half-life [7]: 29 h; half-life [9]: 4 h
2 | C[C@H](NP(=O)([O-])[O-])C(=O)N1CCC[C@H]1C(=O)[O-].[K+].[K+].[K+] |  |  |  | 8.85 |  | pIC50 [11]: 6.15; half-life [12]: 2.2 h
3 | C[C@H](NP(=O)(Oc1ccccc1)Oc1ccccc1)C(=O)N1CCC[C@H]1C(=O)O | 0.0012 | 576 | 528 | 4.38 | 0.0013 | half-life [13]: 384 h
4 | C[C@H](NP(=O)(O)Oc1ccccc1)C(=O)N1CCC[C@H]1C(=O)O |  |  |  | 8.10 |  | pIC50 [14]: 1.30; pIC50 [15]: 6.05
5 | C[C@H](NP(=O)(O)OCc1ccccc1)C(=O)N1CCC[C@H]1C(=O)O |  |  |  | 8.92 |  | 
6 | C[C@H](NP(=O)(O)CCc1ccccc1)C(=O)N1CCC[C@H]1C(=O)O |  |  |  | 9.30 |  | pIC50 [16]: 8.15
7 | C[C@H](NP(=O)(O)Oc1ccc([N+](=O)[O-])cc1)C(=O)N1CCC[C@H]1C(=O)O |  |  |  | 7.74 |  | pKi [17]: 7.74
8 | C[C@H](NP(=O)(CCc1ccccc1)Oc1ccccc1)C(=O)N1CCC[C@H]1C(=O)O (stereo partly drawn) | 0.001 | 744 | 504 | 4.26 | 0.0014 | half-life [9]: 912 h
